Data taken from ChEMBL document CHEMBL1155468, “Syntheses and evaluation of anticonvulsant profile and teratogenicity of novel amide derivatives of branched aliphatic carboxylic acids with 4-aminobenzensulfonamide” (J Med Chem, 2010).
The source made the active and inactive calls. The rule behind the calls is not given here.

What was measured:
Mus musculus [1] = test: Neurotoxicity in CF1 albino mouse assessed as motor impairment at 300 mg/kg, ip after 0.5 hrs; format: toxicity, organism-based; parameters: dose 300 mg/kg, route intraperitoneal; conditions: in vivo
Mus musculus [2] = test: Anticonvulsant activity in CF1 albino mouse assessed as inhibition of subcutaneous pentylenetetrazole-induced seizures at 300 mg/kg, ip after 4 hrs; format: functional, organism-based; parameters: dose 300 mg/kg
How it was run: (§1)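 Adult male CF no. 1 albino mice (18-25 g) dosed ip with compound suspended in 0.5% methylcellulose (0.01 mL/g). Convulsant: pentylenetetrazol dissolved in 0.9% saline as a 0.85% solution for mice, given subcutaneously.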

Rattus norvegicus [3] = test: Anticonvulsant activity in Sprague-Dawley rat assessed as inhibition of maximal electroshock-induced seizures at 30 mg/kg, po after 2 hrs
Mus musculus [4] = test: Anticonvulsant activity in CF1 albino mouse assessed as inhibition of subcutaneous pentylenetetrazole-induced seizures at 300 mg/kg, ip after 0.5 hrs; format: functional, organism-based; parameters: dose 300 mg/kg; how it was run: as §1
Mus musculus [5] = test: Anticonvulsant activity in CF1 albino mouse assessed as inhibition of subcutaneous pentylenetetrazole-induced seizures at 100 mg/kg, ip after 0.5 hrs; format: functional, organism-based; parameters: dose 100 mg/kg; how it was run: as §1
Mus musculus [6] = test: Anticonvulsant activity in CF1 albino mouse assessed as inhibition of maximal electroshock-induced seizures at 100 mg/kg, ip after 0.5 hrs; format: functional, organism-based; parameters: dose 100 mg/kg
How it was run: (§2)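 Test compounds suspended in 0.5% methylcellulose and given ip to adult male CF no. 1 albino mice (18-25 g) at 0.01 mL/g body weight before maximal electroshock challenge.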

Mus musculus [7] = test: Neurotoxicity in CF1 albino mouse assessed as motor impairment at 100 mg/kg, ip after 4 hrs; format: toxicity, organism-based; parameters: dose 100 mg/kg, route intraperitoneal; conditions: in vivo
Mus musculus [8] = test: Neurotoxicity in CF1 albino mouse assessed as motor impairment at 300 mg/kg, ip after 4 hrs; format: toxicity, organism-based; parameters: dose 300 mg/kg, route intraperitoneal; conditions: in vivo
Rattus norvegicus [9] = test: Anticonvulsant activity in po dosed rat assessed as inhibition of maximal electroshock-induced seizures
Mus musculus [10] = test: Anticonvulsant activity in CF1 albino mouse assessed as inhibition of maximal electroshock-induced seizures at 30 mg/kg, ip after 0.5 hrs; format: functional, organism-based; parameters: dose 30 mg/kg; how it was run: as §2
Mus musculus [11] = test: Anticonvulsant activity in CF1 albino mouse assessed as inhibition of subcutaneous pentylenetetrazole-induced seizures at 30 mg/kg, ip after 4 hrs; format: functional, organism-based; parameters: dose 30 mg/kg; how it was run: as §1
Mus musculus [12] = test: Teratogenic effect in SWV mouse assessed as resorptions at 310 mg/kg, ip administered on morning of day 8 of gestation; format: toxicity, organism-based; parameters: dose 310 mg/kg, route intraperitoneal; conditions: in vivo
How it was run: (§3)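 SWV inbred mice: two-month-old nulligravid females mated overnight with males and checked for vaginal plugs next morning; gestation onset taken as 10 p.m. the previous night. On gestation day 8.5 each dam got one ip injection, 0.55–2.7 mmol/kg, in 25% aqueous Cremophor EL (vehicle controls dosed alike), 10 μL/g body weight. Litters and implants tallied; resorptions and live fetuses reported as counts with percentages.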

Mus musculus [13] = test: Teratogenic effect in SWV mouse assessed as fetuses with neural tube deffects at 511 mg/kg, ip administered on morning of day 8 of gestation; format: toxicity, organism-based; parameters: dose 511 mg/kg, route intraperitoneal; conditions: in vivo
How it was run: (§4)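 Two-month-old nulligravid SWV females were mated overnight and checked for vaginal plugs the next morning; gestation onset was set at 10 p.m. the previous night. On gestation day 8.5, each dam received a single ip injection (0.55-2.7 mmol/kg range) or vehicle (25% aqueous Cremophor EL) at 10 μL/g body weight. Litters were scored for implants, resorptions, live and dead fetuses, and fetuses with neural tube defects.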

Mus musculus [14] = test: Anticonvulsant activity in CF1 albino mouse assessed as inhibition of maximal electroshock-induced seizures at 300 mg/kg, ip after 0.5 hrs; format: functional, organism-based; parameters: dose 300 mg/kg; how it was run: as §2
Mus musculus [15] = test: Anticonvulsant activity in CF1 albino mouse assessed as inhibition of subcutaneous pentylenetetrazole-induced seizures at 100 mg/kg, ip after 4 hrs; format: functional, organism-based; parameters: dose 100 mg/kg; how it was run: as §1
Mus musculus [16] = test: Teratogenic effect in SWV mouse assessed as fetuses with neural tube deffects at 310 mg/kg, ip administered on morning of day 8 of gestation; format: toxicity, organism-based; parameters: dose 310 mg/kg, route intraperitoneal; conditions: in vivo; how it was run: as §4
Mus musculus [17] = test: Teratogenic effect in SWV mouse assessed as live fetuses at 511 mg/kg, ip administered on morning of day 8 of gestation; format: toxicity, organism-based; parameters: dose 511 mg/kg, route intraperitoneal; conditions: in vivo; how it was run: as §3
Mus musculus [18] = test: Anticonvulsant activity in CF1 albino mouse assessed as inhibition of subcutaneous pentylenetetrazole-induced seizures at 30 mg/kg, ip after 0.5 hrs; format: functional, organism-based; parameters: dose 30 mg/kg; how it was run: as §1
Mus musculus [19] = test: Neurotoxicity in CF1 albino mouse assessed as motor impairment at 30 mg/kg, ip after 4 hrs; format: toxicity, organism-based; parameters: dose 30 mg/kg, route intraperitoneal; conditions: in vivo
Mus musculus [20] = test: Teratogenic effect in SWV mouse assessed as live fetuses at 156 mg/kg, ip administered on morning of day 8 of gestation; format: toxicity, organism-based; parameters: dose 156 mg/kg, route intraperitoneal; conditions: in vivo; how it was run: as §4
Mus musculus [21] = test: Teratogenic effect in SWV mouse assessed as resorptions at 156 mg/kg, ip administered on morning of day 8 of gestation; format: toxicity, organism-based; parameters: dose 156 mg/kg, route intraperitoneal; conditions: in vivo; how it was run: as §3
Mus musculus [22] = test: Teratogenic effect in SWV mouse assessed as live fetuses at 310 mg/kg, ip administered on morning of day 8 of gestation; format: toxicity, organism-based; parameters: dose 310 mg/kg, route intraperitoneal; conditions: in vivo; how it was run: as §4
Rattus norvegicus [23] = test: Anticonvulsant activity in Sprague-Dawley rat assessed as inhibition of maximal electroshock-induced seizures at 30 mg/kg, po after 4 hrs
Mus musculus [24] = test: Anticonvulsant activity in CF1 albino mouse assessed as inhibition of maximal electroshock-induced seizures at 300 mg/kg, ip after 4 hrs; format: functional, organism-based; parameters: dose 300 mg/kg; how it was run: as §2
Mus musculus [25] = test: Anticonvulsant activity in CF1 albino mouse assessed as inhibition of maximal electroshock-induced seizures at 30 mg/kg, ip after 4 hrs; format: functional, organism-based; parameters: dose 30 mg/kg; how it was run: as §2
Mus musculus [26] = test: Neurotoxicity in CF1 albino mouse assessed as motor impairment at 100 mg/kg, ip after 0.5 hrs; format: toxicity, organism-based; parameters: dose 100 mg/kg, route intraperitoneal; conditions: in vivo
Mus musculus [27] = test: Teratogenic effect in SWV mouse assessed as resorptions at 511 mg/kg, ip administered on morning of day 8 of gestation; format: toxicity, organism-based; parameters: dose 511 mg/kg, route intraperitoneal; conditions: in vivo; how it was run: as §3
Rattus norvegicus [28] = species on record: Rattus norvegicus; test: Protective index, ratio of TD50 for rat to ED50 for maximal electroshock-induced rat seizure model
Rattus norvegicus [29] = test: Neurotoxicity in Sprague-Dawley rat assessed as motor impairment at 30 mg/kg, po after 0.25 to 4 hrs; conditions: in vivo
Mus musculus [30] = test: Neurotoxicity in CF1 albino mouse assessed as motor impairment at 30 mg/kg, ip after 0.5 hrs; format: toxicity, organism-based; parameters: dose 30 mg/kg, route intraperitoneal; conditions: in vivo

CCC(CC)C(=O)NCc1ccc(S(N)(=O)=O)cc1
Activity (Mus musculus [1]): Non-toxic | Activity (Mus musculus [2]): inactive | Activity (Rattus norvegicus [3]): inactive | Activity (Mus musculus [4]): inactive | Activity (Mus musculus [5]): inactive | Activity (Mus musculus [6]): Active | Activity (Mus musculus [7]): Non-toxic | Activity (Mus musculus [8]): Non-toxic | ED50 (Rattus norvegicus [9]): 24.7 mg/kg | Activity (Mus musculus [10]): inactive | Activity (Mus musculus [11]): inactive | Activity (Mus musculus [12]): 6.5% | Activity (Mus musculus [13]): 3.1% | Activity (Mus musculus [14]): Active | Activity (Mus musculus [15]): inactive | Activity (Mus musculus [16]): 3.4% | Activity (Mus musculus [17]): 93.6% | Activity (Mus musculus [18]): inactive | Activity (Mus musculus [19]): Non-toxic | Activity (Mus musculus [20]): 94.4% | Activity (Mus musculus [21]): 5.6% | Activity (Mus musculus [22]): 93.5% | Activity (Rattus norvegicus [23]): inactive | Activity (Mus musculus [24]): Active | Activity (Mus musculus [25]): inactive | Activity (Mus musculus [26]): Non-toxic | Activity (Mus musculus [27]): 6.4% | Ratio TD50/ED50 (Rattus norvegicus [28]): >20.2 | Activity (Rattus norvegicus [29]): Non-toxic | Activity (Mus musculus [30]): Non-toxic
